# ChEMBL document CHEMBL4513216, “Probing the Open Global Health Chemical Diversity Library for Multistage-Active Starting Points for Next-Generation Antimalarials” (ACS Infect Dis, 2020)
# Experiment: Toxicity liver stage against HepG2, at 10uM
# Format: cell-based
# Parameters: test concentration 10 uM, cell line HepG2-A16-CD81EGFP
# Details: human, HepG2-A16-CD81EGFP cells; read-out: INHIBITION
# Summary of the method: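 Uninfected HepG2-A16-CD81EGFP cells, 3 × 10^3 per well, 1536-well, plated on prespotted compound at 10 μM final, parasite-free screening media added to match infected plates; puromycin 10 μM positive, DMSO 0.5% negative; run in parallel with 48 h PbLuc assay at 37 °C, 5% CO2; viability by CellTiter-Glo luminescence, normalized to controls.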
compound,measurement,value
CC1(C)CNC(=O)CN(C(=O)CCc2ccccc2)C1,cytotoxicity at 10 µM,-8.57%
O=C1CN(S(=O)(=O)CC(F)(F)F)CC(O)CN1CCCc1ccccc1 (configuration not stated),cytotoxicity at 10 µM,-7.99%
O=C(Nc1cnc(Oc2ccccc2F)nc1)C1CC1,cytotoxicity at 10 µM,0.0701%
COc1ccc(C(C)N(C)Cc2c(C(C)C)[nH]c3ncccc23)cc1 (configuration not stated),cytotoxicity at 10 µM,-7.99%
CCCn1nc(C)c(C(=O)N(C)[C@@H]2CC[C@@H](OC)[C@@H]2O)c1C,cytotoxicity at 10 µM,4.36%
CN1CCC(c2cc(CCO)ncn2)C1 (configuration not stated),cytotoxicity at 10 µM,4.87%
Cc1nc(C2CCCN2C(=O)c2ccccc2)ncc1C(N)=O (configuration not stated),cytotoxicity at 10 µM,-1.47%
CCc1ccc2c(c1)C(CCNC(=O)CSC(F)(F)F)C(=O)N2 (configuration not stated),cytotoxicity at 10 µM,-45.5%
CC(C)C(=O)Nc1cccc(OCC(=O)NCc2ccccc2F)c1,cytotoxicity at 10 µM,-6.19%
CN(Cc1ccc2c(c1)OCO2)Cc1cscn1,cytotoxicity at 10 µM,-11.1%
CS(=O)(=O)NCCC(=O)Nc1ccccc1N1CCc2ccccc21,cytotoxicity at 10 µM,11.9%
COC(C)c1noc(CN(C)c2ncccn2)n1 (configuration not stated),cytotoxicity at 10 µM,7.33%
CCC1CN(C)c2ccccc2CN1CCn1cncn1 (configuration not stated),cytotoxicity at 10 µM,9.4%
Cc1cc(C[S+]([O-])Cc2ccccc2F)no1 (configuration not stated),cytotoxicity at 10 µM,-3.71%
COC(=O)c1ccc(N2CCN(C(=O)CC(F)(F)F)C(C)C2)cc1 (configuration not stated),cytotoxicity at 10 µM,4.42%
Cc1ccccc1CC(=O)NS(=O)(=O)c1cccc2cnccc12,cytotoxicity at 10 µM,-0.601%
COc1ccc(N(C)C(=O)c2cccc(S(C)(=O)=O)c2)cn1,cytotoxicity at 10 µM,7.36%
Cc1ccc(C(=O)NCCCN(C)S(C)(=O)=O)c(=O)[nH]1,cytotoxicity at 10 µM,-5.89%
COc1cc(CN(C)C(=O)NCc2ccccn2)ccc1SC,cytotoxicity at 10 µM,-8.42%
COc1ccc(CCNC2CCCN(c3ccc(C)nn3)C2)cc1 (configuration not stated),cytotoxicity at 10 µM,-3.65%
CCC(CC)c1cc(CNC(=O)N2CCC(CO)CC2)on1,cytotoxicity at 10 µM,3.76%
CCc1nc(CN2CCCN(c3cnc4ccccc4n3)CC2)no1,cytotoxicity at 10 µM,22%
COCCCN(C)C(=O)c1cccc(Nc2cnccn2)c1,cytotoxicity at 10 µM,-8.43%
CC(=O)N1CCN(c2ccnc3c(F)cc(Br)cc23)CC1,cytotoxicity at 10 µM,13.6%
O=C(c1ccc2[nH]ccc2c1)N1CCCCC1c1nc[nH]n1 (configuration not stated),cytotoxicity at 10 µM,-9.04%
Cc1nc2n(n1)CC(NCC(=O)NCCC1=CCCCC1)CC2 (configuration not stated),cytotoxicity at 10 µM,-9.36%
CC(NCC1CCN(CCO)CC1)c1cccc(Cl)c1 (configuration not stated),cytotoxicity at 10 µM,-12.5%
CC(C)(C)CN(CCC#N)Cn1cc(Cl)cn1,cytotoxicity at 10 µM,6.29%
Cc1sc(Br)cc1S(=O)(=O)NCc1ccccn1,cytotoxicity at 10 µM,-3.85%
CC(NC(=O)Nc1nccs1)C(=O)NC1CCCC1 (configuration not stated),cytotoxicity at 10 µM,1.87%
O=C(NCc1cccc(F)c1)Nc1ccn(CCN2CCOCC2)n1,cytotoxicity at 10 µM,-8.45%
CCc1ncc(C(=O)NC(C)(C)C(=O)OC)s1,cytotoxicity at 10 µM,5.01%
CC(=O)N1CCN(C(=O)CNc2c(C)cccc2OC(F)F)CC1,cytotoxicity at 10 µM,3.24%
Cc1cnn(CCNCc2c(C)nn(-c3ccccc3)c2C)c1,cytotoxicity at 10 µM,-14.1%
Cc1nc(CSCc2ccc(OCC(F)(F)F)nc2)no1,cytotoxicity at 10 µM,-2.34%
CCC1COCCN1C(=O)NCc1nccn1Cc1ccccc1 (configuration not stated),cytotoxicity at 10 µM,-0.457%
O=S(=O)(NCc1ccc(S(=O)(=O)N2CCCC2)s1)c1cc(Cl)cc(Cl)c1,cytotoxicity at 10 µM,-11.1%
CC(NCCN1CCC(N(C)C)CC1)c1ccc(F)cc1N(C)C (configuration not stated),cytotoxicity at 10 µM,-13%
CCCc1nn(Cc2ccc(Br)s2)c(=O)o1,cytotoxicity at 10 µM,3.81%
COc1ccc(C(C)N2CCC(CO)CC2)cc1Cl (configuration not stated),cytotoxicity at 10 µM,-51.1%
Cc1nn(C)c(N(C)C)c1CNCc1cccnc1,cytotoxicity at 10 µM,6%
Cc1cccc(C(=O)N2CCN(S(C)(=O)=O)[C@@H](C)C2)c1C,cytotoxicity at 10 µM,3.46%
CC(C)O[C@@H]1CC[C@H]2[C@H]1OCCN2C(=O)c1nn(C)c2ccccc12,cytotoxicity at 10 µM,-0.824%
c1ccc(CN2C[C@@H]3OCCN(c4cccnc4)[C@@H]3C2)nc1,cytotoxicity at 10 µM,-72.8%
COCCC1COC2(CCN(C(=O)c3ccccc3)CC2)C1 (configuration not stated),cytotoxicity at 10 µM,-87.5%
Cc1nc(NCC2CC2)nc2c1COCC21CCN(CC(=O)N(C)C)C1 (configuration not stated),cytotoxicity at 10 µM,-78.5%
COCCO[C@H]1CCN(C(=O)c2ccsc2)[C@H]1Cc1ccncc1,cytotoxicity at 10 µM,-75.4%
Cc1noc(C)c1CN1CC[C@H]2C[C@H](c3nccs3)O[C@@H]2C1,cytotoxicity at 10 µM,-70.7%
c1ccc(CO[C@H]2CC[C@H]3[C@H]2OCCN3CCN2CCCCC2)nc1,cytotoxicity at 10 µM,-7.16%
CO[C@@H]1CO[C@@]2(CCCN(S(=O)(=O)c3ccccc3)C2)C1,cytotoxicity at 10 µM,-79.8%
CC1=N[C@@]2(CC[C@@H]3CN(S(=O)(=O)CC(C)C)C[C@@H]32)C(=O)N1CC(C)C,cytotoxicity at 10 µM,-1.34%
CS(=O)(=O)N1CCC(c2nnc3ccc(C(=O)N4CCCC4)cn23)C1 (configuration not stated),cytotoxicity at 10 µM,1.47%
Cc1nn(C)cc1-c1ccnc(N2CCN(c3cnccn3)CC2)n1,cytotoxicity at 10 µM,7.26%
COCCN(C)C(C(=O)O)c1ccc(F)c(Cl)c1 (configuration not stated),cytotoxicity at 10 µM,12.2%
CN(CCO)C[C@@H]1CN(C(=O)Cc2ccc3ccccc3c2)C[C@@H]1CO,cytotoxicity at 10 µM,-1.96%
COc1ccccc1N1CCN(Cc2nccc(OC)c2OC)CC1=O,cytotoxicity at 10 µM,-4%
CCN(Cc1noc(C)n1)C(=O)C(c1cccc(C)c1)N(C)C (configuration not stated),cytotoxicity at 10 µM,-1.34%
Cn1ccnc1-c1cn(CCc2nnc(N)s2)nn1,cytotoxicity at 10 µM,-4.3%
Cc1cc(NCc2ccc(C#N)cc2)n2nc(C)cc2n1,cytotoxicity at 10 µM,-10.9%
COC(=O)c1cc(OCC2CCC2)cc(C(=O)NCC(C)(C)O)c1,cytotoxicity at 10 µM,4.01%
CN(CCc1ccccc1)Cc1cc(C(=O)N2CCSCC2)no1,cytotoxicity at 10 µM,3.88%
COc1ccc2c(CN3CCCN(Cc4ccncc4)CC3)n[nH]c2c1,cytotoxicity at 10 µM,-4.32%
COC(=O)CNCC1(O)CCCN(Cc2cccc(F)c2F)C1=O (configuration not stated),cytotoxicity at 10 µM,-6.87%
COc1cccc(CCC2CCCN(C(=O)c3ccc(=O)n(C)n3)C2)c1 (configuration not stated),cytotoxicity at 10 µM,4.34%
COc1cccn(CC(=O)N(C)CCC2CCOCC2)c1=O,cytotoxicity at 10 µM,-19%
C[C@@H]1CN(CCOCc2ccccc2)CC[C@@]1(O)C1CCC1,cytotoxicity at 10 µM,1.4%
COc1ccc2c(CN3CCN(Cc4cccc(F)c4)CC3)n[nH]c2c1,cytotoxicity at 10 µM,-1.86%
CSCC1CCN(c2nc(N)ncc2C)CC1,cytotoxicity at 10 µM,-5.2%
Cc1ccc(CN2C(=O)OCC2CO)c2ccccc12 (configuration not stated),cytotoxicity at 10 µM,-5.21%
O=C(O)c1ccnc(-c2ccnc(N3CCC4(CCO4)CC3)n2)c1,cytotoxicity at 10 µM,-10.7%
COCc1cc(CNC(=O)c2cc(NC(C)=O)ccc2Cl)n[nH]1,cytotoxicity at 10 µM,5.3%
CC(C)n1cc(CN(C)C[C@@H]2CCCN3CCCC[C@H]23)cn1,cytotoxicity at 10 µM,0.276%
O=C(COCC(F)(F)C(F)F)N1CCC(c2ncc[nH]2)CC1,cytotoxicity at 10 µM,-53.9%
CCC(CO)N(Cc1ccsc1)Cc1ccc(-c2ccn[nH]2)s1 (configuration not stated),cytotoxicity at 10 µM,-1.37%
COCC(=O)N1CCC2(CCCN(Cc3cc(OC)ccc3F)C2)C1 (configuration not stated),cytotoxicity at 10 µM,-1.62%
COCCN1CCCC2(CCN(C(=O)c3cnc(O)cn3)C2)C1=O (configuration not stated),cytotoxicity at 10 µM,0.0942%
CS(=O)(=O)N[C@H]1CN(C(=O)CCc2ccco2)C[C@@H]1C1CC1,cytotoxicity at 10 µM,2.7%
Cc1nc(NC(=O)NC2CC(=O)N(C)C2)nn1C(C)C (configuration not stated),cytotoxicity at 10 µM,-8.15%
Cc1cc(CC(C)NC(=O)COc2ccc(F)cc2F)[nH]n1 (configuration not stated),cytotoxicity at 10 µM,-49%
CCc1nnc(CN2CCN(c3cccc(OC)c3)C(=O)C2)o1,cytotoxicity at 10 µM,18.4%
CN(Cc1ccccn1)C(C(=O)O)c1ccc2c(c1)OCO2 (configuration not stated),cytotoxicity at 10 µM,1.16%
CC(C)CNC(=O)CN(C)S(C)(=O)=O,cytotoxicity at 10 µM,13.7%
CN1CCN(C(=O)C2CN(Cc3cc4ccccc4o3)CCN2)CC1 (configuration not stated),cytotoxicity at 10 µM,-8.2%
CCC(C)N(Cc1ccncc1)C(=O)CCC(=O)OC (configuration not stated),cytotoxicity at 10 µM,-14.5%
CCCn1ncc(C(=O)N(C)Cc2cc(C3CC3)[nH]n2)c1C,cytotoxicity at 10 µM,-4.65%
CNC(=O)c1cccc(C2CNCCN2C(C)=O)c1 (configuration not stated),cytotoxicity at 10 µM,0.384%
CN1CCN(C2CCN(CCOc3ccccc3)CC2)C1=O,cytotoxicity at 10 µM,-2.15%
CC(C)Cc1cc(NC(=O)c2ccc(=O)[nH]n2)n(C)n1,cytotoxicity at 10 µM,-10.1%
NC(=O)NCC1CCCCN1C(=O)c1cccc(C(F)(F)F)c1 (configuration not stated),cytotoxicity at 10 µM,-7.32%
COCCCNC(=O)CN(C)C(=O)c1cc(C)ccc1O,cytotoxicity at 10 µM,-6.81%
O=C(Nc1ccc(CCN2CCC(O)CC2)cc1)C1CCOCC1,cytotoxicity at 10 µM,-8.08%
CC(C)(C)c1nnc(CN2CCOC(Cn3cncn3)C2)o1 (configuration not stated),cytotoxicity at 10 µM,-1.5%
Cc1cc(C)n(CC2CN(Cc3cscn3)CCO2)n1 (configuration not stated),cytotoxicity at 10 µM,-2.68%
CC(C)Oc1ncccc1CNC(=O)N1CCC(C(N)=O)C1 (configuration not stated),cytotoxicity at 10 µM,-6.08%
Cc1ccc(C2CCCN2Cc2nc3c(cnn3C)c(=O)[nH]2)cc1C (configuration not stated),cytotoxicity at 10 µM,-0.858%
CCN(CC1CCCO1)C(=O)Nc1ccc(F)cc1OC (configuration not stated),cytotoxicity at 10 µM,-8.98%
COCCCN1CCc2cncnc2C1,cytotoxicity at 10 µM,-9.68%
Cc1noc(Cl)c1CCC(=O)N1CCc2sccc2C1,cytotoxicity at 10 µM,2.65%
CC(NCc1ccc(F)cc1)c1ccc(OCC(=O)NC2CC2)cc1 (configuration not stated),cytotoxicity at 10 µM,3.99%
Cc1nc(C)n(C2CCCN(C(=O)c3csc(C(C)C)n3)C2)n1 (configuration not stated),cytotoxicity at 10 µM,-1.72%
COc1ccc(CN2CCN(C(C)c3nc(C4CC4)no3)CC2)cc1 (configuration not stated),cytotoxicity at 10 µM,4.31%
Cc1nccc(C2(C)CCCNC2)n1 (configuration not stated),cytotoxicity at 10 µM,9.22%
COc1ccc(CN2CCn3cc(CN4CCN(C)CC4)nc3C2)cc1,cytotoxicity at 10 µM,-0.00161%
COCCN1CCO[C@H]2CN(Cc3cc[nH]n3)C[C@H]21,cytotoxicity at 10 µM,-105%
COCCN1CCC2(C1)c1ccccc1S(=O)(=O)N2C (configuration not stated),cytotoxicity at 10 µM,11.4%
O=C([C@@H]1COC[C@H]2CN(C3CCCC3)C[C@H]21)N1CCCCO1,cytotoxicity at 10 µM,-1.11%
Fc1cnc(N2CCCC3(CCN(Cc4ccoc4)C3)C2)nc1 (configuration not stated),cytotoxicity at 10 µM,-80.6%
O=C(c1ccncc1)N1CCC2(CCCN(c3ncc(F)cn3)C2)C1 (configuration not stated),cytotoxicity at 10 µM,-105%
Cn1ncc2c(NC3CCC(N)CC3)nc(C(C)(C)C)nc21 (configuration not stated),cytotoxicity at 10 µM,8%
Cn1cc(CCC(=O)N2C[C@@H]3CC[C@H]2CN(Cc2cccnc2)C3)cn1,cytotoxicity at 10 µM,-12.4%
CC(C)(C)c1ccc(OCC(=O)O)c(CN2C[C@H]3CC(O)C[C@H]3C2)c1 (some centres not stated),cytotoxicity at 10 µM,3.46%
Cc1nc[nH]c1CN1C[C@H]2CC[C@@H](C1)N(C(=O)CCn1cncn1)C2,cytotoxicity at 10 µM,1.15%
